Reference: ChEMBL document CHEMBL3774372, “Design, physico-chemical properties and biological evaluation of some new N-[(phenoxy)alkyl]- and N-{2-[2-(phenoxy)ethoxy]ethyl}aminoalkanols as anticonvulsant agents” (Bioorg Med Chem, 2016)
Active and inactive are the calls of the source.

What was measured:
Rattus norvegicus [1] = species on record: Rattus norvegicus; test: Displacement of [3H]GABA from rat cerebral cortex GABA receptor at 10^-5 M; assay type: tissue-based
Method in brief: (§1)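 Radioligand binding screen run at a single test concentration of 10^-5 M. Each target used its stated receptor source (human recombinant CHO or HEK-293 cells, endogenous cell lines, or rat tissue membranes) with the listed radioligand.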

[2] = molecular target: Adrenergic receptor alpha-1 (Rattus norvegicus) (UniProt P15823+P23944+P43140); test: Displacement of [3H]prazosin from rat cerebral cortex Alpha-1 adrenergic receptor at 10^-5 M; assay type: tissue-based
Method in brief: (§2)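 Radioligand displacement screen with the test agent at a single 10^-5 M concentration; receptor source and radioligand per target as tabulated (recombinant human cell lines or rat cerebral cortex/urinary bladder).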

Rattus norvegicus [3] = test: Anticonvulsant activity in pilocarpine-induced status epilepticus Sprague-Dawley rat model at 30 mg/kg, ip after 0.5 hrs during post stage 3 seizure; assay type: functional, organism-based
Method in brief: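 Rats given pilocarpine 50 mg/kg ip and observed to first convulsive seizure (Racine stage 3–5, time zero); test drug then given ip in 0.5% methylcellulose. Efficacy = halting further stage 3–5 convulsive seizures; scored protected/tested, time after first stage 3 seizure.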

Mus musculus = test: Anticonvulsant activity in mouse assessed as protection against subcutaneous pentylenetetrazol-induced seizures at 30 mg/kg, ip measured after 4 hrs; assay type: functional, organism-based
Method in brief: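 Mice dosed ip as 0.5% methylcellulose suspension; pentylenetetrazole 85 mg/kg in 0.9% NaCl injected subcutaneously into posterior midline, animals watched at least 30 min. Protection = no threshold seizure (single clonic spasm episode lasting ≥5 s); scored protected/tested.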

[4] = molecular target: Adenosine receptor A2a (Homo sapiens) (UniProt P29274); test: Displacement of [3H]CGS 21680 from human recombinant adenosine A2a receptor expressed in HEK293 cells at 10^-5 M; assay type: cell-based; method in brief: as §1
[5] = molecular target: Adrenergic receptor alpha-2 (Rattus norvegicus) (UniProt P22086+P19328+P22909); test: Displacement of [3H]RX 821002 from rat cerebral cortex Alpha-2 adrenergic receptor at 10^-5 M; assay type: tissue-based; method in brief: as §1
[6] = molecular target: Beta-1 adrenergic receptor (Homo sapiens) (UniProt P08588); test: Displacement of [3H](-)CGP12177 from human recombinant Beta-1 adrenergic receptor expressed in HEK293 cells at 10^-5 M; assay type: cell-based; method in brief: as §1
[7] = molecular target: Type-2 angiotensin II receptor (Homo sapiens) (UniProt P50052); test: Displacement of [125I]CGP42112A from human recombinant AT2 receptor expressed in HEK293 cells at 10^-5 M; assay type: cell-based; method in brief: as §1
[8] = molecular target: Translocator protein (Rattus norvegicus) (UniProt P16257); test: Displacement of [3H]PK 11195 from rat heart peripheral-type benzodiazepine receptor at 10^-5 M; method in brief: as §1
[9] = molecular target: Cannabinoid receptor 1 (Homo sapiens) (UniProt P21554); test: Displacement of [3H]CP 55940 from human recombinant CB1 receptor expressed in CHO cells at 10^-5 M; assay type: cell-based; method in brief: as §1
[10] = molecular target: Cholecystokinin receptor type A (Homo sapiens) (UniProt P32238); test: Displacement of [125I]CCK-8s from human recombinant CCK-A receptor expressed in CHO cells at 10^-5 M; assay type: cell-based; method in brief: as §1
[11] = molecular target: D(1A) dopamine receptor (Homo sapiens) (UniProt P21728); test: Displacement of [3H]SCH23390 from human recombinant Dopamine D1 receptor expressed in CHO cells at 10^-5 M; assay type: cell-based; method in brief: as §2
[12] = molecular target: D(4) dopamine receptor (Homo sapiens) (UniProt P21917); test: Displacement of [3H]methylspiperone from human recombinant Dopamine D4.4 receptor expressed in CHO cells at 10^-5 M; assay type: cell-based; method in brief: as §2
[13] = molecular target: Galanin receptor type 1 (Homo sapiens) (UniProt P47211); test: Displacement of [125I]galanin from human recombinant GAL1 receptor expressed in HEK293 cells at 10^-5 M; assay type: cell-based; method in brief: as §1
[14] = molecular target: C-X-C chemokine receptor type 2 (Homo sapiens) (UniProt P25025); test: Displacement of [125I]IL-8 from human recombinant CXCR2 receptor expressed in HEK293 cells at 10^-5 M; assay type: cell-based; method in brief: as §1
[15] = molecular target: Muscarinic acetylcholine receptor M1 (Homo sapiens) (UniProt P11229); test: Displacement of [3H]pirenzepine from human recombinant muscarinic M1 receptor expressed in CHO cells at 10^-5 M; assay type: cell-based; method in brief: as §2
[16] = molecular target: Muscarinic acetylcholine receptor M2 (Homo sapiens) (UniProt P08172); test: Displacement of [3H]AF-DX384 from human recombinant muscarinic M2 receptor expressed in CHO cells at 10^-5 M; assay type: cell-based; method in brief: as §1
[17] = molecular target: Muscarinic acetylcholine receptor M5 (Homo sapiens) (UniProt P08912); test: Displacement of [3H]4-DAMP from human recombinant muscarinic M5 receptor expressed in CHO cells at 10^-5 M; assay type: cell-based; method in brief: as §1
[18] = molecular target: Substance-P receptor (Homo sapiens) (UniProt P25103); test: Displacement of [125I]BH-SP from NK1 receptor in human U373MG cells at 10^-5 M; assay type: cell-based; details: U-373MG ATCC; method in brief: as §1
CHO = test: Displacement of [3H]DADLE from human recombinant delta-type 2 opioid receptor expressed in CHO cells at 10^-5 M; assay type: cell-based; method in brief: as §1
[19] = molecular target: Mu-type opioid receptor (Homo sapiens) (UniProt P35372); test: Displacement of [3H]DAMGO from human recombinant Mu-type opioid receptor expressed in CHO cells at 10^-5 M; assay type: cell-based; method in brief: as §1
[20] = molecular target: Nociceptin receptor (Homo sapiens) (UniProt P41146); test: Displacement of [3H]nociceptin from human recombinant Nociceptin receptor expressed in HEK293 cells at 10^-5 M; assay type: cell-based; method in brief: as §2
Rattus norvegicus [21] = species on record: Rattus norvegicus; test: Displacement of [3H]alpha,beta-MeATP from rat urinary bladder P2X receptor at 10^-5 M; method in brief: as §2
[22] = molecular target: 5-hydroxytryptamine receptor 1A (Homo sapiens) (UniProt P08908); test: Displacement of [3H]8-OHDPAT from human recombinant 5-HT1A receptor expressed in HEK293 cells at 10^-5 M; assay type: cell-based; method in brief: as §1
[23] = molecular target: 5-hydroxytryptamine receptor 2A (Homo sapiens) (UniProt P28223); test: Displacement of [3H]ketanserin from human recombinant 5-HT2A receptor expressed in HEK293 cells at 10^-5 M; assay type: cell-based; method in brief: as §2
[24] = molecular target: 5-hydroxytryptamine receptor 7 (Homo sapiens) (UniProt P34969); test: Displacement of [3H]LSD from human recombinant 5-HT7 receptor expressed in CHO cells at 10^-5 M; assay type: cell-based; method in brief: as §1
Jurkat = test: Displacement of [3H]DTG from sigma receptor in human jurkat cells at 10^-5 M; assay type: cell-based; method in brief: as §1
[25] = molecular target: Vasopressin V1a receptor (Homo sapiens) (UniProt P37288); test: Displacement of [3H]AVP from human recombinant arginine vasopressin receptor 1a expressed in CHO cells at 10^-5 M; assay type: cell-based; method in brief: as §1
Rattus norvegicus [26] = species on record: Rattus norvegicus; test: Displacement of [3H]D888 from rat cerebral cortex L-type calcium channel verapamil binding site at 10^-5 M; assay type: tissue-based; method in brief: as §1
Rattus norvegicus [27] = species on record: Rattus norvegicus; test: Displacement of [[…]]batrachotoxin from rat cerebral cortex Sodium channel site 2 at 10^-5 M; assay type: tissue-based
[28] = molecular target: Sodium-dependent noradrenaline transporter (Homo sapiens) (UniProt P23975); test: Displacement of [3H]nisoxentine from human recombinant norepinephrine transporter expressed in CHO cells at 10^-5 M; assay type: cell-based; method in brief: as §2
[29] = molecular target: Sodium-dependent serotonin transporter (Homo sapiens) (UniProt P31645); test: Displacement of [3H]imipramine from human recombinant 5-HT transporter expressed in CHO cells at 10^-5 M; assay type: cell-based; method in brief: as §2

Adenosine receptor A2a (Homo sapiens), sequence (P29274 whole entry): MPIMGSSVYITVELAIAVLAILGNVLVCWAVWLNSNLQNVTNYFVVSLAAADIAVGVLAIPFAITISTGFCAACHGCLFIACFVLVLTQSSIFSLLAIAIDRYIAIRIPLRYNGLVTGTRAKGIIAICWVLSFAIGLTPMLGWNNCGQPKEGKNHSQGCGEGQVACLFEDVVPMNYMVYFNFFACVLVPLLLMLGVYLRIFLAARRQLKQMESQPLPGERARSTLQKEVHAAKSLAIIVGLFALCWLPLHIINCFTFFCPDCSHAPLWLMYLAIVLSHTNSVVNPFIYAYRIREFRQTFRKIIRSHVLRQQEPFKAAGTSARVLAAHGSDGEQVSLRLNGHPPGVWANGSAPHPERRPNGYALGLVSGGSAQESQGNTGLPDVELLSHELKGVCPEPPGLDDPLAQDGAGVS
5-hydroxytryptamine receptor 1A (Homo sapiens), sequence (P08908 whole entry): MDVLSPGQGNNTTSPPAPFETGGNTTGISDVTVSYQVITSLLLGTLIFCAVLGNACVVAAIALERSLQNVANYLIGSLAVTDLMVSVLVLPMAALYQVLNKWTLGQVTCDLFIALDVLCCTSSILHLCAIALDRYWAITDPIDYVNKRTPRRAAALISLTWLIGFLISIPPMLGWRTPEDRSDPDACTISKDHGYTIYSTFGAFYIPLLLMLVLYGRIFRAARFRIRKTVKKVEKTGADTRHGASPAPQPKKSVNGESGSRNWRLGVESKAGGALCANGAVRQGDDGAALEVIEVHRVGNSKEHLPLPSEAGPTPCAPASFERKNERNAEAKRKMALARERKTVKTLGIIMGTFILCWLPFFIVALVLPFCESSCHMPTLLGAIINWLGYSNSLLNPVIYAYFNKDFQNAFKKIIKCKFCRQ
Muscarinic acetylcholine receptor M5 (Homo sapiens), sequence (P08912 whole entry): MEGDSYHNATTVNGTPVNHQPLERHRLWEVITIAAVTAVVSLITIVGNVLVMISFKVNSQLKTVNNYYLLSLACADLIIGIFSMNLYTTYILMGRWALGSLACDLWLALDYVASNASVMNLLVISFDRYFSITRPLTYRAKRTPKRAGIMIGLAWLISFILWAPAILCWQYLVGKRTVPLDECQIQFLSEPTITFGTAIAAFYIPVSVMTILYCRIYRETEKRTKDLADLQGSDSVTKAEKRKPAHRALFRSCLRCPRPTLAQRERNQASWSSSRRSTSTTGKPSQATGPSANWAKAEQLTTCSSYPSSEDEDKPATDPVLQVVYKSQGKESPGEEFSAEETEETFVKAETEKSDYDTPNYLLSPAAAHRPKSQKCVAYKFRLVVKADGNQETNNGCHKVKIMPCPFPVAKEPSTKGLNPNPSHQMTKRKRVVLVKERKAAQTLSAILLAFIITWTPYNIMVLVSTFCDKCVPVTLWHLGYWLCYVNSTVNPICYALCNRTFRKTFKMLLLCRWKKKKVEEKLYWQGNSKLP
Mu-type opioid receptor (Homo sapiens), sequence (P35372 whole entry): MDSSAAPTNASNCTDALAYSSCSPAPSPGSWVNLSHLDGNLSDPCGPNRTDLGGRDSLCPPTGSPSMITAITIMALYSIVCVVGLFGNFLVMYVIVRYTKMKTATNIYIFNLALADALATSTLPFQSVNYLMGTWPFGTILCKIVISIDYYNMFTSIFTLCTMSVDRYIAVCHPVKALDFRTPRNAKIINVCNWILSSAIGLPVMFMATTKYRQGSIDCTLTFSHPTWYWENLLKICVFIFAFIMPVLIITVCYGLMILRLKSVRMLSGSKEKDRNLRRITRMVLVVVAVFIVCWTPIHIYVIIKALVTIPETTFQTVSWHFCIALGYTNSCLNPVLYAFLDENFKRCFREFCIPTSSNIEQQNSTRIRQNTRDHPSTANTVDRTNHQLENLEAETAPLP
5-hydroxytryptamine receptor 7 (Homo sapiens), sequence (P34969 whole entry): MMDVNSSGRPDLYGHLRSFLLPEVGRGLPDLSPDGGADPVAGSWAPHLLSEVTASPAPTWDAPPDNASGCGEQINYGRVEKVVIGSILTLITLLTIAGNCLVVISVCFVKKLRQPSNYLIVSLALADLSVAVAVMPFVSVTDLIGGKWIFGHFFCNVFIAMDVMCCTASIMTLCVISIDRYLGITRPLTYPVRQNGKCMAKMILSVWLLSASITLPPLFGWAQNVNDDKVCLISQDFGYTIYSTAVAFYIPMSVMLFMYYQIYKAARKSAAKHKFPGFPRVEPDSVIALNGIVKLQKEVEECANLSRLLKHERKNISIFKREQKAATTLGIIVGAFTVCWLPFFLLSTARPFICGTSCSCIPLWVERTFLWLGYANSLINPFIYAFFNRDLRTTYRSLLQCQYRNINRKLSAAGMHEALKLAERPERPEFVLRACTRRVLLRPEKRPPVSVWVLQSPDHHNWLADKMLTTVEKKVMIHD
C-X-C chemokine receptor type 2 (Homo sapiens), sequence (P25025 whole entry): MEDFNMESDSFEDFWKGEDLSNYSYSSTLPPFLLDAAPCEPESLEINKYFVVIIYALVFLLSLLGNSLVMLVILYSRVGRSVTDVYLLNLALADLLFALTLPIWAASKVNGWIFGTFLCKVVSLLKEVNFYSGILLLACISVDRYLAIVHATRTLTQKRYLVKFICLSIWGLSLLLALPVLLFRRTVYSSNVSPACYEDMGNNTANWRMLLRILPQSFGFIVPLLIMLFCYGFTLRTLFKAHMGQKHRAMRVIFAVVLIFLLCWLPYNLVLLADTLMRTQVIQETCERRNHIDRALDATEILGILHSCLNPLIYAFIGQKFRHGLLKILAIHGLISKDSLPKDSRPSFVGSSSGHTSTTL
Sodium-dependent noradrenaline transporter (Homo sapiens), sequence (P23975 whole entry): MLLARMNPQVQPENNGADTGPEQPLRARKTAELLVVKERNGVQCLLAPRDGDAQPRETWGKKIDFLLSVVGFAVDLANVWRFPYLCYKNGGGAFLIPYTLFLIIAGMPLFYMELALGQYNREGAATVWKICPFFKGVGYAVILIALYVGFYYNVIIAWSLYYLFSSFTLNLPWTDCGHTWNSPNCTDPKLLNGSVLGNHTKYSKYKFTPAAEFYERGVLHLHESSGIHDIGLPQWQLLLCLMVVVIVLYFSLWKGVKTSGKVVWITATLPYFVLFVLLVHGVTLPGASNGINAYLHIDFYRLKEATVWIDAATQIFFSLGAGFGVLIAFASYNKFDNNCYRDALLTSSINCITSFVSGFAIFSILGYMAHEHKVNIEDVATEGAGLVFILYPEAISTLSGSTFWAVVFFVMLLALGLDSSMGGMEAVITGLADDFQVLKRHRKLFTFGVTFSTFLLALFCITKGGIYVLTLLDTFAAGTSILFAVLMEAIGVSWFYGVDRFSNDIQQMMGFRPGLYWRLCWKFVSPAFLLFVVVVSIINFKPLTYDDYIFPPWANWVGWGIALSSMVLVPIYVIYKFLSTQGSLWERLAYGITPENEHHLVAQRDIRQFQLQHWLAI
D(1A) dopamine receptor (Homo sapiens), sequence (P21728 whole entry): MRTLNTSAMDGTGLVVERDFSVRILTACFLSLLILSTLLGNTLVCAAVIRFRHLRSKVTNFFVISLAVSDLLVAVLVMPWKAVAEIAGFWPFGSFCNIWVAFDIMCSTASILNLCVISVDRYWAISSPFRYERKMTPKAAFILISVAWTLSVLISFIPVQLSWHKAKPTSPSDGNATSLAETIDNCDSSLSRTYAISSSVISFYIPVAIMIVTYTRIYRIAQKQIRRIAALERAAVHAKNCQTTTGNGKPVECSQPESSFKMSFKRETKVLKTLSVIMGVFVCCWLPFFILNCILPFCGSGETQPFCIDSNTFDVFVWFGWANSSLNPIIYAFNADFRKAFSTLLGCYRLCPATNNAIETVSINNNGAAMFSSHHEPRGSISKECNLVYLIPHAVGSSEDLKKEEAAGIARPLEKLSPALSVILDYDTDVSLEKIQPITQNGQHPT
Translocator protein (Rattus norvegicus), sequence (P16257 whole entry, looked up): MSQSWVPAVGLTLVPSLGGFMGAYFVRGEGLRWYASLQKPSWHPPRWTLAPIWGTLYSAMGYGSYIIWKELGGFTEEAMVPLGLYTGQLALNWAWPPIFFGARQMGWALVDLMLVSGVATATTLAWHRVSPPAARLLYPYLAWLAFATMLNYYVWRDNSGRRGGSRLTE
Vasopressin V1a receptor (Homo sapiens), sequence (P37288 whole entry, looked up): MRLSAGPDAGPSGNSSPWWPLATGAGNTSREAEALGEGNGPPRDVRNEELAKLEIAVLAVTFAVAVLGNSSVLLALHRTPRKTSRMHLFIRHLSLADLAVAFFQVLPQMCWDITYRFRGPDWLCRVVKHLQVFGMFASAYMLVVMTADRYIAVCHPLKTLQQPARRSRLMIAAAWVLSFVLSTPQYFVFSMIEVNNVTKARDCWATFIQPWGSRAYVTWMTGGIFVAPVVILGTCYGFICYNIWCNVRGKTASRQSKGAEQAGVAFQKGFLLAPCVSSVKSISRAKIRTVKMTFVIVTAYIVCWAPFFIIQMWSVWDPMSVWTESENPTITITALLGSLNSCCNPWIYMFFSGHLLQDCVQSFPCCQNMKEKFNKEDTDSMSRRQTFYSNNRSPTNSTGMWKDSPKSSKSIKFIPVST
Nociceptin receptor (Homo sapiens), sequence (P41146 whole entry): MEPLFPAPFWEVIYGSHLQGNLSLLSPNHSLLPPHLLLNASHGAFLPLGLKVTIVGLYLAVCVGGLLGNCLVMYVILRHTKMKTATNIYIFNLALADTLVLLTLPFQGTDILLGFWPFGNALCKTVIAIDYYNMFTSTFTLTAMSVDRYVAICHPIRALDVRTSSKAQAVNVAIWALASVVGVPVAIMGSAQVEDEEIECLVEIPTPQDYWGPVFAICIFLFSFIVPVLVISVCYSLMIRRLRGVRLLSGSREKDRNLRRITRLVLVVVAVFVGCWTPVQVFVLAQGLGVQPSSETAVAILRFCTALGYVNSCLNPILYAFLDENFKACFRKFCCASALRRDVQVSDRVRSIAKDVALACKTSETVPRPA

SMILES	inhibition (Rattus norvegicus [1])	inhibition [2]	Activity (Rattus norvegicus [3])	Activity (Mus musculus)	inhibition [4]	inhibition [5]	inhibition [6]	inhibition [7]	inhibition [8]	inhibition [9]	inhibition [10]	inhibition [11]	inhibition [12]	inhibition [13]	inhibition [14]	inhibition [15]	inhibition [16]	inhibition [17]	inhibition [18]	inhibition (CHO)	other results
Cc1cccc(C)c1OCCOCCN[C@@H](C)CO	17.7%	28.3%	inactive	inactive	-4%	35.5%	11.1%	11.7%	-6.7%	11.1%	2.2%	16.2%	35.8%	-0.4%	2.7%	22.8%	37.2%	5.7%	51.7%	-2.2%	inhibition [19]: 40.2%; inhibition [20]: 0.2%; inhibition (Rattus norvegicus [21]): 4.8%; inhibition [22]: 63.9%; inhibition [23]: 32.1%; inhibition [24]: 24.6%; inhibition (Jurkat): 95.6%; inhibition [25]: -0.8%; inhibition (Rattus norvegicus [26]): 65.9%; inhibition (Rattus norvegicus [27]): 79%; inhibition [28]: 34.5%; inhibition [29]: 91.4%
Cc1cccc(C)c1OCCOCCN[C@H](C)CO	0.8%	32.3%	inactive	inactive	-0.8%	42.8%	4.8%	6.4%	-3.9%	12.6%	-3.6%	12.4%	40.9%	-0.7%	2.9%	6%	20.8%	8.6%	17.3%	-1.7%	inhibition [19]: 23.6%; inhibition [20]: 1.5%; inhibition (Rattus norvegicus [21]): 3.5%; inhibition [22]: 70.6%; inhibition [23]: 22.6%; inhibition [24]: 24.5%; inhibition (Jurkat): 92.9%; inhibition [25]: -3.2%; inhibition (Rattus norvegicus [26]): 43.6%; inhibition (Rattus norvegicus [27]): 54.9%; inhibition [28]: 52.6%; inhibition [29]: 96.5%
